# Experimental data from ChEMBL document CHEMBL2331253, “Atropisomeric dihydroanthracenones as inhibitors of multiresistant Staphylococcus aureus” (J Med Chem, 2013).
# Activity calls are given as the source filed them. No cut-off for these calls is given here.
# How the values were obtained:
# [1] = tested on: Escherichia coli; assay: Antibacterial activity against Escherichia coli ATCC 25922 assessed as growth inhibition by CLSI broth microdilution method; format: functional
# [2] = tested on: BALB/3T3; assay: Cytotoxicity against mouse BALB/3T3 cells assessed as growth inhibition after 48 hrs by Alamar blue assay; format: cell-based; conditions: BALB/3T3, 48 h
# In short: (§1)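 THP-1 cells were kept in RPMI-1640 with 10% FCS. BALB/3T3 cells were kept in DMEM with 10% FCS. Cells were plated at 10^4 per well without antibiotics and exposed to 0.016−32 μg/mL (final, 0.32% DMSO) for 48 h at 37 °C, 5% CO2. AlamarBlue was added for 24 h more. Fluorescence (ex 560/em 600 nm) was expressed relative to untreated cells.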
# [3] = tested on: Streptococcus pneumoniae; assay: Antibacterial activity against Streptococcus pneumoniae ATCC 49619 assessed as growth inhibition by CLSI broth microdilution method; format: functional
# [4] = tested on: Streptococcus agalactiae; assay: Antibacterial activity against doxycycline-intermediate Streptococcus agalactiae 013761 assessed as growth inhibition by CLSI broth microdilution method; format: functional
# [5] = tested on: Staphylococcus aureus; assay: Antibacterial activity against amoxicillin, chloramphenicol, ciprofloxacin, clindamycin, erythromycin, fosmidomycin, gentamycin, kanamycin, nitrofurantoin, telithromycin, methicillin-resistant Staphylococcus aureus 25697 assessed as growth inhibition by CLSI broth microdilution method; format: functional
# In short: (§2)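 MICs determined by CLSI broth microdilution in Mueller–Hinton broth. Inoculum was prepared by direct colony suspension, at 5 × 10^5 CFU/mL.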
# [6] = tested on: Bacillus subtilis; assay: Antibacterial activity against Bacillus subtilis subsp. subtilis str. 168 trpC2 assessed as growth inhibition measured at 5 mins interval over 20 hrs by spectrophotometric analysis relative to control; format: functional, organism-based
# In short: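 B. subtilis 168 trpC2 was grown in lysogeny broth, shaken, at 37 °C. Dilution and inoculum were as for broth microdilution. OD600 was read every 5 min over 20 h in untreated versus treated cultures.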
# [7] = tested on: Staphylococcus aureus; assay: Antibacterial activity against Staphylococcus aureus ATCC 29213 assessed as growth inhibition by CLSI broth microdilution method; format: functional; in short: as §2
# [8] = tested on: Bacillus subtilis; assay: Induction of bmrC promoter in Bacillus subtilis IS34 promoter at 64 ug/mL after 3 hrs by luciferase reporter gene assay; format: functional, organism-based
# In short: (§3)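 Promoter–firefly luciferase fusions were built in B. subtilis IS34. Luminescence was read in a plate reader and expressed as percent of the untreated control. One representative experiment.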
# [9] = tested on: Streptococcus pyogenes; assay: Antibacterial activity against doxycycline-intermediate Streptococcus pyogenes 014327 assessed as growth inhibition by CLSI broth microdilution method; format: functional
# [10] = tested on: Staphylococcus aureus; assay: Antibacterial activity against ceftazidime, clarithromycin, ciprofloxacin, clindamycin, doxycycline, erythromycin, methicillin, moxifloxacin, kanamycin, telithromycin, rifampicin, methicillin-resistant, vancomycin-intermediate Staphylococcus aureus subsp. aureus Mu50 assessed as growth inhibition by CLSI broth microdilution method; format: functional; in short: as §2
# [11] = tested on: Enterococcus faecium; assay: Antibacterial activity against clarithromycin, erythromycin, telithromycin, vancomycin-resistant Enterococcus faecium 6011 assessed as growth inhibition by CLSI broth microdilution method; format: functional; in short: as §2
# [12] = tested on: Bacillus subtilis; assay: Induction of liaI promoter in Bacillus subtilis IS34 promoter at 64 ug/mL after 3 hrs by luciferase reporter gene assay; format: functional, organism-based; in short: as §3
# [13] = tested on: Enterococcus faecalis; assay: Antibacterial activity against clarithromycin, erythromycin, moxifloxacin, telithromycin, vancomycin-resistant Enterococcus faecalis UW 2689 assessed as growth inhibition by CLSI broth microdilution method; format: functional; in short: as §2
# [14] = tested on: Staphylococcus aureus; assay: Antibacterial activity against amoxicillin, chloramphenicol, ciprofloxacin, clindamycin, erythromycin, fosmidomycin, gentamycin, kanamycin, nitrofurantoin, telithromycin, methicillin-resistant Staphylococcus aureus 25697 assessed as concentration required for partial growth inhibition by CLSI broth microdilution method; format: functional
# [15] = tested on: Bacillus subtilis; assay: Induction of yorB promoter in Bacillus subtilis IS34 after 3 hrs at 0.01 to 100 ug/ml by luciferase reporter gene assay; format: functional; in short: as §3
# [16] = tested on: Escherichia coli; assay: Antibacterial activity against ciprofloxacin-resistant Escherichia coli WT-3-1 MB2 assessed as growth inhibition by CLSI broth microdilution method; format: functional; in short: as §2
# [17] = tested on: THP-1; assay: Cytotoxicity against human THP1 cells assessed as growth inhibition after 48 hrs by Alamar blue assay; format: cell-based; conditions: THP-1, 48 h; in short: as §1
# [18] = tested on: Bacillus subtilis; assay: Antibacterial activity against Bacillus subtilis subsp. subtilis str. 168 trpC2 assessed as growth inhibition by CLSI broth microdilution method; format: functional
# [19] = tested on: Bacillus subtilis; assay: Induction of recA promoter in Bacillus subtilis YB3001 using 4-methylumbelliferyl beta D-galactopyranoside as substrate incubated for 3 hrs prior to substrate addition measured after 1 hr by beta galactosidase reporter gene assay relative to control; format: functional
# In short: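 recA–β-galactosidase reporter in B. subtilis YB3001. Twofold compound dilutions in lysogeny broth were inoculated with mid-exponential cells and incubated 3 h at 37 °C, then frozen at −20 °C overnight. Cells were lysed with lysozyme (30 min, 37 °C) and Triton X-100. MUG was added and incubated 1 h at 25 °C. Fluorescence read at ex 360/em 450 nm.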
# [20] = tested on: Bacillus subtilis; assay: Induction of yorB promoter in Bacillus subtilis IS34 after 3 hrs by luciferase reporter gene assay relative to control; format: functional; in short: as §3
# [21] = tested on: Staphylococcus aureus; assay: Antibacterial activity against Staphylococcus aureus subsp. aureus Mu50 assessed as growth inhibition measured at 5 mins interval over 20 hrs by spectrophotometric analysis relative to control; format: functional
# In short: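 S. aureus Mu50 was grown in Mueller−Hinton broth at 37 °C with shaking between reads. Dilution and inoculum were as for broth microdilution, with compound at 0.031–64 μg/mL. OD600 was read at 5 min intervals over 20 h against an untreated control. Run in triplicate.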
# [22] = tested on: Pseudomonas aeruginosa; assay: Antibacterial activity against ceftazidime, ciprofloxacin, cefepime, gentamycin, imipenem, meropenem, piperacillin/tazobactam-resistant Pseudomonas aeruginosa 63230 assessed as growth inhibition by CLSI broth microdilution method; format: functional; in short: as §2
# [23] = tested on: Bacillus subtilis; assay: Induction of helD promoter in Bacillus subtilis IS34 at 64 ug/mL after 3 hrs by luciferase reporter gene assay; format: functional, organism-based; in short: as §3
# [24] = tested on: Klebsiella pneumoniae; assay: Antibacterial activity against doxycycline, kanamycin-resistant Klebsiella pneumoniae ATCC 27799 assessed as growth inhibition by CLSI broth microdilution method; format: functional; in short: as §2
# [25] = tested on: Bacillus subtilis; assay: Antibacterial activity against Bacillus subtilis subsp. subtilis str. 168 trpC2 assessed as concentration required for partial growth inhibition by CLSI broth microdilution method; format: functional
# [26] = tested on: Staphylococcus aureus; assay: Antibacterial activity against ceftazidime, clarithromycin, ciprofloxacin, clindamycin, doxycycline, erythromycin, methicillin, moxifloxacin, kanamycin, telithromycin, rifampicin, methicillin-resistant, vancomycin-intermediate Staphylococcus aureus subsp. aureus Mu50 assessed as concentration required for partial growth inhibition by CLSI broth microdilution method; format: functional
# [27] = tested on: Staphylococcus aureus; assay: Antibacterial activity against Staphylococcus aureus ATCC 29213 assessed as concentration required for partial growth inhibition by CLSI broth microdilution method; format: functional
# [28] = tested on: Bacillus subtilis; assay: Antibacterial activity against Bacillus subtilis subsp. subtilis str. 168 trpC2 assessed as induction of SOS response-mediated DNA degradation at 0.125 ug/mL after 120 mins by DAPI staining-based fluorescence microscopic analysis; format: functional, organism-based
# In short: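 B. subtilis 168 trpC2 was grown in lysogeny broth to OD600 0.1−0.3, then treated in plates at 37 °C with shaking. Aliquots were taken 30−180 min after addition and stained 60 s with DAPI (1 μg/mL stock). Cells were immobilized on 1% agarose slides and imaged by phase contrast and fluorescence. Performed twice.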
# [29] = tested on: Bacillus subtilis; assay: Induction of yorB promoter in Bacillus subtilis IS34 after 3 hrs at 0.001 to 10 ug/ml by luciferase reporter gene assay; format: functional; in short: as §3
SMILES,MIC [1] [µg/mL],IC50 [2] [µg/mL],MIC [3] [µg/mL],MIC [4] [µg/mL],MIC [5] [µg/mL],growth inhibition (GI) [6],MIC [7] [µg/mL],Activity [8],MIC [9] [µg/mL],MIC [10] [µg/mL],MIC [11] [µg/mL],Activity [12],MIC [13] [µg/mL],MIC [16] [µg/mL],IC50 [17] [µg/mL],MIC [18] [µg/mL],Activity [19],MIC [22] [µg/mL],Activity [23],MIC [24] [µg/mL],other results
"Cc1cc(O)c2c(c1)C(=O)c1cc(O)c(-c3c(O)cc4c(O)c5c(cc4c3O)CC(C)(O)CC5=O)c(O)c1C2=O (single isomer, unassigned; atropisomer) [Talaromannin B]",> 64,> 32,32,64,16,Active,16,inactive,32,8,> 64,inactive,64,> 64,> 32,> 64,Active,> 64,inactive,> 64,MIC [14]: 8 µg/mL; concentration giving maximal yorB promoter induction [15]: 8 µg/mL; Activity [20]: Active; growth inhibition (GI) [21]: Dose-dependent effect
CO[C@@]12[C@H](COC(N)=O)C3=C(C(=O)C(C)=C(N)C3=O)N1C[C@@H]1N[C@@H]12,,,,,,,,,,,,,,,,,Active,,,,
"CC1(O)CC(=O)c2c(cc3cc(O)c(-c4c(O)cc5cc6c(c(O)c5c4O)C(=O)CC(C)(O)C6)c(O)c3c2O)C1 (single isomer, unassigned; atropisomer) [FLAVOMANNIN A]",> 64,> 32,> 64,> 64,8,Active,16,inactive,> 64,16,> 64,inactive,> 64,> 64,> 32,> 64,,> 64,inactive,> 64,Activity [15]: inactive; fold change (FC) [19]: <2; Activity [20]: Active; growth inhibition (GI) [21]: Dose-dependent effect
Cc1cc(O)c2c(c1)C(=O)c1cc(O)cc(O)c1C2=O [EMODIN],> 64,32,1,> 64,2,,4,inactive,> 64,4,> 64,inactive,16,> 64,32,16,inactive,> 64,inactive,> 64,MIC [25]: 8 µg/mL; Activity [15]: inactive; MIC [26]: 2 µg/mL; MIC [27]: 2 µg/mL
O=C(O)c1cn(C2CC2)c2cc(N3CCNCC3)c(F)cc2c1=O [CIPROFLOXACIN],,,,,,,,,,,,,,,,,Active,,,,Activity [28]: Active; fold change (FC) [29]: 20
"COc1cc2cc3c(c(O)c2c(O)c1-c1c(O)cc2cc4c(c(O)c2c1O)C(=O)CC(C)(O)C4)C(=O)CC(C)(O)C3 (single isomer, unassigned; atropisomer) [FLAVOMANNIN C]",> 64,> 32,> 64,> 64,32,Active,64,inactive,> 64,16,> 64,inactive,32,> 64,> 32,> 64,,> 64,inactive,> 64,Activity [15]: inactive; growth inhibition (GI) [21]: Dose-dependent effect
"COc1cc2cc3c(c(O)c2c(O)c1-c1c(O)cc2c(O)c4c(cc2c1O)CC(C)(O)CC4=O)C(=O)CC(C)(O)C3 (single isomer, unassigned; atropisomer) [FLAVOMANNIN D]",> 64,> 32,64,> 64,8,Active,8,inactive,64,8,> 64,inactive,32,> 64,> 32,64,Active,> 64,inactive,> 64,concentration giving maximal yorB promoter induction [15]: 2 µg/mL; growth inhibition (GI) [21]: Dose-dependent effect
